Values after ≈ are worked out from the molar mass of the structure shown. “Also recorded” adds a separate entry of the source. Where two headings read alike, the source gives them in different places.
Columns and labels:
SIRT2 [1] = molecular target: T1, SIRT2 (Homo sapiens, UniProt Q8IXJ6); assay: Secondary SIRT2 inhibitory assay; type: biochemical; settings: second assay system; for IC50: read-out: SIRT2 IC50 ± SE
T1 sequence (Q8IXJ6 1-389): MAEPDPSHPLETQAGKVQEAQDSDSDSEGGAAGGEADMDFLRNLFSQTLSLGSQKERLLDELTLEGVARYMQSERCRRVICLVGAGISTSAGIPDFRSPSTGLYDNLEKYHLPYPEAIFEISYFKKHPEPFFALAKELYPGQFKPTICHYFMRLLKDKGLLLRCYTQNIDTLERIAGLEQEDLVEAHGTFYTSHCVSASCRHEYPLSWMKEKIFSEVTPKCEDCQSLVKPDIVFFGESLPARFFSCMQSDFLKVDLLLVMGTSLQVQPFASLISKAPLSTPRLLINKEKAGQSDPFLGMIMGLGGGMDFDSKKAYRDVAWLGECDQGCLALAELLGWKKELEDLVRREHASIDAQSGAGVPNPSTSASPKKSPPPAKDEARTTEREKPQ

SIRT1 = molecular target: T2, SIRT1 (Homo sapiens, UniProt Q96EB6); assay: Secondary SIRT1 inhibitory assay; type: biochemical; settings: read-out: SIRT1 IC50 ± SE; second assay system
T2 sequence (Q96EB6 1-747): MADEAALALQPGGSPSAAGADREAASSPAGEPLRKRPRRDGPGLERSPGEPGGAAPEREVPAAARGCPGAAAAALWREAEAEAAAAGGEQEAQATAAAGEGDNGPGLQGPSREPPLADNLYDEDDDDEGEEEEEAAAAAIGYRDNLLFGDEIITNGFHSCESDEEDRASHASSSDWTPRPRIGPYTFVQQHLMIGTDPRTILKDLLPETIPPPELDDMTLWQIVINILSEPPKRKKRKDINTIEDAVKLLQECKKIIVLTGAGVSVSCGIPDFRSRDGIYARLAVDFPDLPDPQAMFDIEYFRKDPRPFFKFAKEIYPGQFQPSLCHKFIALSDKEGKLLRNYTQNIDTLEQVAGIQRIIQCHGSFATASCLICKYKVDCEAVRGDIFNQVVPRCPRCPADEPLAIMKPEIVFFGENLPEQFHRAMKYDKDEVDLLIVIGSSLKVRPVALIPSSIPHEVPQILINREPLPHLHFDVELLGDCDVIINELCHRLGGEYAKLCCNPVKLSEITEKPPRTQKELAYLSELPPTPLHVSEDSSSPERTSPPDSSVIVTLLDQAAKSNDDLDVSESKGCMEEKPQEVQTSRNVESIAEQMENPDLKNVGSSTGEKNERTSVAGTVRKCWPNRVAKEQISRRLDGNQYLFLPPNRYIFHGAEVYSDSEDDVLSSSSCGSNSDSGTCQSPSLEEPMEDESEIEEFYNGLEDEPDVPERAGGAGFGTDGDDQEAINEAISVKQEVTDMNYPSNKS

sodium channels = assay: Sodium channel blocking assay in neuro-2a cells; type: cell-based, mouse
SIRT2 [2] = molecular target: T1, SIRT2; assay: Initial SIRT2 inhibitory assay; type: biochemical
How it was run: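 Reactions contained 50 µM fluor de Lys substrate, 270 nM SIRT2 and 1 mM NAD, with or without test compound, in Buffer A (25 mM Tris-HCl pH 8.0, 137 mM NaCl, 2.7 mM KCl, 1 mM MgCl2). Blanks lacked NAD. After 2 h at 37°, reactions were stopped with 2.7 mg/mL trypsin in Buffer A and developed for 20 min. Fluorescence was read at ex 360/em 460 nm.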

[3] = system: NCI-H460 lung tumor cells; assay: Cytotoxicity assay; type: cell-based; settings: human lung H-460
How it was run: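 NCI-H460 cells were seeded at 6000 cells/well in 96-well plates and dosed 24 h later. The test compound was dissolved in DMSO and diluted into medium without fetal bovine serum, with DMSO below 0.5% final. Viability was read by MTT reduction.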

Candida albicans = settings: 100 µg/disk; cited from earlier work
Biomphalaria glabrata = settings: cited from earlier work
Artemia salina = settings: cited from earlier work
SIRT2 [4] = molecular target: T1, SIRT2; settings: read-out: IC50 (SIRT2), reported; cited from earlier work

For (5S, 5’S)-tanikolide dimer [ent-5], the IC50 (SIRT2 [1]) was 3.1 ± 0.3 µM, the “fold more potent to the SIRT2 isoform than to SIRT1” value (shortened to “fold more potent”) (SIRT2 [1]) was “approximately 10 fold” and the IC50 (SIRT1) was 34.5 ± 3.5 µM.

In the case of (5R, 5’R)-tanikolide dimer [Compound 3], the “inhibition in sodium channel blocking assay” value (sodium channels; at 5.2 µM) is reported as 54%, the IC50 (SIRT2 [1]; listed as 5) is reported as 3.3 ± 0.2 µM and the “fold more potent” value (SIRT2 [1]) is reported as “approximately 10 fold”. The IC50 (SIRT2 [2]; read-out: IC50 against SIRT2, initial assay format) was 0.176 µM, the “cytotoxicity to H-460 cell line” value ([3]; at 10 µM) was “did not have any activity” and the IC50 (SIRT1) was 36.4 ± 8.1 µM.

In the case of `CCCCCCCCCCC[C@]1(CO)CCCC(=O)O1` [Compound 1, Tanikolide], the diameter zone inhibition (Candida albicans) is listed as 13 mm, the LC50 snail (Biomphalaria glabrata) is listed as 9.0 µg/mL (≈ 31.6 µM) and the LC50 brine shrimp (Artemia salina) is listed as 3.6 µg/mL (≈ 12.7 µM).

In the case of `CCCCCCCCCCCC(O)(CO)CCCC(=O)O` (stereo not shown) [Compound 2, Tanikolide seco acid], the “sodium channel blocking activity” value (sodium channels; highest concentration tested 10 µM) is reported as “inactive”, the SIRT2 inhibitory activity (SIRT2 [2]; highest concentration tested 50 µM) is reported as “inactive” and the “cytotoxicity to H-460 cell line” value ([3]; at 9.9 µM) is reported as “moderately toxic; also recorded: moderate cytotoxicity”.

With (5R, 5’S)-tanikolide dimer [Compound 4] the IC50 (SIRT2 [1]) was 2.4 ± 0.2 µM, the “fold more potent” value (SIRT2 [1]) was “approximately 10 fold” and the IC50 (SIRT1) was 28.8 ± 4.3 µM.

In the case of `O=c1oc2ccccc2c2oc3cc(O)c(O)cc3c12` [8,9-dihydroxybenzo-[4,5]furo[3,2-c]chromen-6-one], the IC50 (SIRT2 [4]) is listed as 45 µM.

— PMC2736347 (The Journal of organic chemistry, 2009)
